Results published in ChEMBL document CHEMBL1122824, “Synthesis and biological properties of (carboxyalkyl)amino-substituted bicyclic lactam inhibitors of angiotensin converting enzyme” (J Med Chem, 1985).
Where “and” joins values, the source holds several entries; their conditions need not be identical. Identical values can stand only once.

How the values were obtained:
[1] = biological target: T1, Angiotensin-converting enzyme (Oryctolagus cuniculus, UniProt P12822); test: Inhibition of Angiotensin I converting enzyme
T1 sequence (P12822 whole entry): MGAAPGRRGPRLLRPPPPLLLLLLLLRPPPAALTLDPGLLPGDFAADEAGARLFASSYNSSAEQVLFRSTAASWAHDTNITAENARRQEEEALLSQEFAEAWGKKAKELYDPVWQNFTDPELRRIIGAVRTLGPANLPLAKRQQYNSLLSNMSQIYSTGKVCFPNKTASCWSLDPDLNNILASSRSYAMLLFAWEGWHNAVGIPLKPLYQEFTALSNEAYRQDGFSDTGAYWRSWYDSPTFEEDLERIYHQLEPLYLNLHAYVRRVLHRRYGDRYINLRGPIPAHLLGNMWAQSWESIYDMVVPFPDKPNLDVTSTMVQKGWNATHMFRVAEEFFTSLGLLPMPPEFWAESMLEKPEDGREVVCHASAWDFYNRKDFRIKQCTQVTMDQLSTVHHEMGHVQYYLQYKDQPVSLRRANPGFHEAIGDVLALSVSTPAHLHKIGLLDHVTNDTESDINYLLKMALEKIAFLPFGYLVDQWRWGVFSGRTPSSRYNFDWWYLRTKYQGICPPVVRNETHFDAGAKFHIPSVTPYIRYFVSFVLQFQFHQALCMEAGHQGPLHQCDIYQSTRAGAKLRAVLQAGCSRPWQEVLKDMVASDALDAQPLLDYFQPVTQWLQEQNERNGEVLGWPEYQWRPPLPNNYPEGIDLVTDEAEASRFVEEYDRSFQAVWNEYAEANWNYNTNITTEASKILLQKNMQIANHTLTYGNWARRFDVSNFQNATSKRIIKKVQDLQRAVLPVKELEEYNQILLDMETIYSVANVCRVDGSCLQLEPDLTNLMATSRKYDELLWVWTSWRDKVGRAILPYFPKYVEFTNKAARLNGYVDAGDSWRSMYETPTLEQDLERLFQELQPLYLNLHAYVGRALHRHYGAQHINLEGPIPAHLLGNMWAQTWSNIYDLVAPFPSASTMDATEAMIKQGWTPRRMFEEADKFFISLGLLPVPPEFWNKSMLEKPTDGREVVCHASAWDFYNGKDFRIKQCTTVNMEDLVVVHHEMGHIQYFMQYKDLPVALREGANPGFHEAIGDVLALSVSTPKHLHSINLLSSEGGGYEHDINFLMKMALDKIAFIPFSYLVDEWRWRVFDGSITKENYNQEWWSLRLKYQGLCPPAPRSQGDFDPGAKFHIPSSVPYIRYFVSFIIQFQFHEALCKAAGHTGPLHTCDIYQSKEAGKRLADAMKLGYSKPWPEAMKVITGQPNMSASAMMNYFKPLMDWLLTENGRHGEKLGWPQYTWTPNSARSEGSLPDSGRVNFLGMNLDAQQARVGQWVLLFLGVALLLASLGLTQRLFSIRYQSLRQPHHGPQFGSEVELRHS

Rattus norvegicus [2] = test: Effects of oral dosing (10 mg/kg) on systolic blood pressure in spontaneously hypertensive rats, day 4,at 2 hr; format: functional, Artery
Summary of the method: (§1)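 Spontaneously hypertensive rats, 6 per group, were dosed orally once daily for 4 days at 0.1, 1.0 or 10 mg/kg. Systolic pressure was recorded before the first dose and at 2 and 24 h after each daily dose. Values are group mean ±SE with change from predose.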

Rattus norvegicus [3] = test: Effects of oral dosing (1 mg/kg) on systolic blood pressure in spontaneously hypertensive rats, day 1,at 24 hr; format: functional, Artery; summary of the method: as §1
Rattus norvegicus [4] = test: Effects of oral dosing (1 mg/kg) on systolic blood pressure in spontaneously hypertensive rats, day 1,at 2 hr; format: functional, Artery; summary of the method: as §1
Rattus norvegicus [5] = test: Effects of oral dosing (1 mg/kg) on systolic blood pressure in spontaneously hypertensive rats, day 2,at 24 hr; format: functional, Artery; summary of the method: as §1
Rattus norvegicus [6] = test: Effects of oral dosing (1 mg/kg) on systolic blood pressure in spontaneously hypertensive rats, day 2,at 2 hr; format: functional, Artery; summary of the method: as §1
Rattus norvegicus [7] = test: Effects of oral dosing (1 mg/kg) on systolic blood pressure in spontaneously hypertensive rats, day 3,at 24 hr; format: functional, Artery; summary of the method: as §1
Rattus norvegicus [8] = test: Effects of oral dosing (1 mg/kg) on systolic blood pressure in spontaneously hypertensive rats, day 3,at 2 hr; format: functional, Artery; summary of the method: as §1
Rattus norvegicus [9] = test: Effects of oral dosing (1 mg/kg) on systolic blood pressure in spontaneously hypertensive rats, day 4,at 24 hr; format: functional, Artery; summary of the method: as §1
Rattus norvegicus [10] = test: Effects of oral dosing (1 mg/kg) on systolic blood pressure in spontaneously hypertensive rats, day 4,at 2 hr; format: functional, Artery; summary of the method: as §1
Rattus norvegicus [11] = species on record: Rattus norvegicus; test: Predose systolic blood pressure in spontaneously hypertensive rats; format: functional, Artery; summary of the method: as §1
Rattus norvegicus [12] = test: Effects of oral dosing (10 mg/kg) on systolic blood pressure in spontaneously hypertensive rats, day 1,at 24 hr; format: functional, Artery; summary of the method: as §1
Rattus norvegicus [13] = test: Effects of oral dosing (10 mg/kg) on systolic blood pressure in spontaneously hypertensive rats, day 1,at 2 hr; format: functional, Artery; summary of the method: as §1
Rattus norvegicus [14] = test: Effects of oral dosing (10 mg/kg) on systolic blood pressure in spontaneously hypertensive rats, day 2,at 24 hr; format: functional, Artery; summary of the method: as §1
Rattus norvegicus [15] = test: Effects of oral dosing (10 mg/kg) on systolic blood pressure in spontaneously hypertensive rats, day 2,at 2 hr; format: functional, Artery; summary of the method: as §1
Rattus norvegicus [16] = test: Effects of oral dosing (10 mg/kg) on systolic blood pressure in spontaneously hypertensive rats, day 3,at 24 hr; format: functional, Artery; summary of the method: as §1
Rattus norvegicus [17] = test: Effects of oral dosing (10 mg/kg) on systolic blood pressure in spontaneously hypertensive rats, day 3,at 2 hr; format: functional, Artery; summary of the method: as §1
Rattus norvegicus [18] = test: Effects of oral dosing (10 mg/kg) on systolic blood pressure in spontaneously hypertensive rats, day 4,at 24 hr; format: functional, Artery; summary of the method: as §1
Rattus norvegicus [19] = test: Effects of oral dosing (0.1 mg/kg) on systolic blood pressure in spontaneously hypertensive rats, day 1,at 24 hr; format: functional, Artery; summary of the method: as §1
Rattus norvegicus [20] = test: Effects of oral dosing (0.1 mg/kg) on systolic blood pressure in spontaneously hypertensive rats, day 1,at 2 hr; format: functional, Artery; summary of the method: as §1
Rattus norvegicus [21] = test: Effects of oral dosing (0.1 mg/kg) on systolic blood pressure in spontaneously hypertensive rats, day 2,at 24 hr; format: functional, Artery; summary of the method: as §1
Rattus norvegicus [22] = test: Effects of oral dosing (0.1 mg/kg) on systolic blood pressure in spontaneously hypertensive rats, day 2,at 2 hr; format: functional, Artery; summary of the method: as §1
Rattus norvegicus [23] = test: Effects of oral dosing (0.1 mg/kg) on systolic blood pressure in spontaneously hypertensive rats, day 3,at 24 hr; format: functional, Artery; summary of the method: as §1
Rattus norvegicus [24] = test: Effects of oral dosing (0.1 mg/kg) on systolic blood pressure in spontaneously hypertensive rats, day 3,at 2 hr; format: functional, Artery; summary of the method: as §1
Rattus norvegicus [25] = test: Effects of oral dosing (0.1 mg/kg) on systolic blood pressure in spontaneously hypertensive rats, day 4,at 2 hr; format: functional, Artery; summary of the method: as §1
Rattus norvegicus [26] = test: Effects of oral dosing (0.1 mg/kg) on systolic blood pressure in spontaneously hypertensive rats, day 4,at 24 hr; format: functional, Artery; summary of the method: as §1

O=C(O)CN1C(=O)[C@@H](N[C@@H](CCc2ccccc2)C(=O)O)CCCc2ccccc21
IC50 [1]: 4 nM

O=C(O)CN1C(=O)[C@H](N[C@@H](CCc2ccccc2)C(=O)O)CCCc2ccccc21
IC50 [1]: 62 nM

O=C(O)CN1C(=O)[C@H](N[C@@H](CCc2ccccc2)C(=O)O)Cc2ccccc21
IC50 [1]: 5100 nM

O=C(O)CN1C(=O)[C@@H](N[C@@H](CCc2ccccc2)C(=O)O)Cc2ccccc21
IC50 [1]: 610 nM and 1200 nM

CCOC(=O)[C@H](CCc1ccccc1)N[C@@H](C)C(=O)N1CCC[C@H]1C(=O)O
Systolic blood pressure (Rattus norvegicus [2]): 135.5 mmHg
Systolic blood pressure (Rattus norvegicus [3]): 169.5 mmHg
Systolic blood pressure (Rattus norvegicus [4]): 160 mmHg
Systolic blood pressure (Rattus norvegicus [5]): 168.7 mmHg
Systolic blood pressure (Rattus norvegicus [6]): 158.7 mmHg
Systolic blood pressure (Rattus norvegicus [7]): 160 mmHg
Systolic blood pressure (Rattus norvegicus [8]): 146.7 mmHg
Systolic blood pressure (Rattus norvegicus [9]): 160.8 mmHg
Systolic blood pressure (Rattus norvegicus [10]): 145 mmHg
Systolic blood pressure (Rattus norvegicus [11]): 197.7 mmHg and 186.8 mmHg and 199 mmHg
Systolic blood pressure (Rattus norvegicus [12]): 168.3 mmHg
Systolic blood pressure (Rattus norvegicus [13]): 152.5 mmHg
Systolic blood pressure (Rattus norvegicus [14]): 163 mmHg
Systolic blood pressure (Rattus norvegicus [15]): 138.5 mmHg
Systolic blood pressure (Rattus norvegicus [16]): 174 mmHg
Systolic blood pressure (Rattus norvegicus [17]): 124.5 mmHg
Systolic blood pressure (Rattus norvegicus [18]): 159.8 mmHg
Systolic blood pressure (Rattus norvegicus [19]): 175.8 mmHg
Systolic blood pressure (Rattus norvegicus [20]): 197.5 mmHg
Systolic blood pressure (Rattus norvegicus [21]): 173.7 mmHg
Systolic blood pressure (Rattus norvegicus [22]): 172 mmHg
Systolic blood pressure (Rattus norvegicus [23]): 173.5 mmHg
Systolic blood pressure (Rattus norvegicus [24]): 175.7 mmHg
Systolic blood pressure (Rattus norvegicus [25]): 168 mmHg
Systolic blood pressure (Rattus norvegicus [26]): 204 mmHg

O=C(O)CN1C(=O)[C@@H](N[C@@H](CCc2ccccc2)C(=O)O)CCc2ccccc21 (stereo in doubt; 4b)
IC50 [1]: 2.8 nM

O=C(O)CN1C(=O)[C@@H](N[C@@H](CCc2ccccc2)C(=O)O)CCc2ccccc21 (stereo in doubt; 4e)
IC50 [1]: 5.2 nM

O=C(O)CN1C(=O)[C@@H](N[C@@H](CCc2ccccc2)C(=O)O)CCc2ccccc21 (stereo in doubt; 4f)
IC50 [1]: 58 nM

CCOC(=O)[C@H](CCc1ccccc1)N[C@H]1CCc2ccccc2N(CC(=O)O)C1=O.Cl [BENAZEPRIL HYDROCHLORIDE]
Systolic blood pressure (Rattus norvegicus [2]): 130.8 mmHg
Systolic blood pressure (Rattus norvegicus [3]): 185.8 mmHg
Systolic blood pressure (Rattus norvegicus [4]): 185.7 mmHg
Systolic blood pressure (Rattus norvegicus [5]): 168.7 mmHg
Systolic blood pressure (Rattus norvegicus [6]): 182.8 mmHg
Systolic blood pressure (Rattus norvegicus [7]): 177.3 mmHg
Systolic blood pressure (Rattus norvegicus [8]): 166.5 mmHg
Systolic blood pressure (Rattus norvegicus [9]): 180.2 mmHg
Systolic blood pressure (Rattus norvegicus [10]): 171.3 mmHg
Systolic blood pressure (Rattus norvegicus [11]): 193.6 mmHg and 200 mmHg and 198 mmHg
Systolic blood pressure (Rattus norvegicus [12]): 167.5 mmHg
Systolic blood pressure (Rattus norvegicus [13]): 162.2 mmHg
Systolic blood pressure (Rattus norvegicus [14]): 147.3 mmHg
Systolic blood pressure (Rattus norvegicus [15]): 146 mmHg
Systolic blood pressure (Rattus norvegicus [16]): 150.2 mmHg
Systolic blood pressure (Rattus norvegicus [17]): 131 mmHg
Systolic blood pressure (Rattus norvegicus [18]): 150 mmHg
Systolic blood pressure (Rattus norvegicus [19]): 186 mmHg
Systolic blood pressure (Rattus norvegicus [20]): 193.8 mmHg
Systolic blood pressure (Rattus norvegicus [21]): 169.8 mmHg
Systolic blood pressure (Rattus norvegicus [22]): 195.8 mmHg
Systolic blood pressure (Rattus norvegicus [23]): 172.4 mmHg
Systolic blood pressure (Rattus norvegicus [24]): 176.2 mmHg
Systolic blood pressure (Rattus norvegicus [25]): 182.8 mmHg
Systolic blood pressure (Rattus norvegicus [26]): 176 mmHg
